Measured values: ChEMBL document CHEMBL4138252, “Novel Polyamine-Naphthalene Diimide Conjugates Targeting Histone Deacetylases and DNA for Cancer Phenotype Reprogramming” (ACS Med Chem Lett, 2017)
The source made the active and inactive calls. No cut-off for these calls is given here.

How the values were obtained:
[1] = biological target: Histone deacetylase; assay: Inhibition of HDAC in human HeLa nuclear extract using Fluor de Lys as substrate by fluorimetric method; format: protein assay
[2] = tested on: dsDNA; assay: Stabilization of 5'6FAM/3'Dabcyl-labelled double stranded DNA (unknown origin) assessed as change in melting temperature at 2.5 uM by fluorescence assay; format: nucleic-acid assay
In short: (§1)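 Thermal stabilization of dsDNA or G-quadruplex DNA is measured as ΔTm at 0.75 and 2.5 μM compound.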

[3] = tested on: Quadruplex DNA; assay: Stabilization of 3'-6FAM/5'-Dabcyl-labelled human telomeric 22 G-quadruplex DNA assessed as change in melting temperature at 0.75 uM by fluorescence assay; format: nucleic-acid assay; in short: as §1
[4] = tested on: Quadruplex DNA; assay: Stabilization of 3'-6FAM/5'-Dabcyl-labelled human telomeric 22 G-quadruplex DNA assessed as change in melting temperature at 2.5 uM by fluorescence assay; format: nucleic-acid assay; in short: as §1
[5] = tested on: dsDNA; assay: Stabilization of 5'6FAM/3'Dabcyl-labelled double stranded DNA (unknown origin) assessed as change in melting temperature at 0.75 uM by fluorescence assay; format: nucleic-acid assay; in short: as §1
[6] = tested on: HCT-116; assay: Growth inhibition of human HCT116 cells after 48 hrs by alamar blue assay; format: functional; conditions: for GI50: HCT-116, 48 h
In short: (§2)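 Growth inhibition in U87, HCT116 and A549 cells at 0.2, 1 and 5 μM. GI50 is derived from the inhibitory dose–response curve.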

[7] = tested on: A549; assay: Inhibition of epithelial-mesenchymal transition in human A549 cells assessed as down regulation of VIM expression at 5 uM after 48 hrs by SYBR-green dye based RT-PCR analysis relative to control; format: functional
In short: (§3)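 HCT116 and A549 cells are treated 48 h with 5 μM. CDH1 and VIM expression is measured against untreated control. Data are mean ± SEM of four independent experiments.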

[8] = tested on: A549; assay: Inhibition of epithelial-mesenchymal transition in human A549 cells assessed as upregulation of CDH1 expression at 5 uM after 48 hrs by SYBR-green dye based RT-PCR analysis relative to control; format: functional; in short: as §3
[9] = tested on: HCT-116; assay: Inhibition of epithelial-mesenchymal transition in human HCT116 cells assessed as down regulation of VIM expression at 5 uM after 48 hrs by SYBR-green dye based RT-PCR analysis relative to control; format: functional; in short: as §3
[10] = tested on: HCT-116; assay: Inhibition of epithelial-mesenchymal transition in human HCT116 cells assessed as upregulation of CDH1 expression at 5 uM after 48 hrs by SYBR-green dye based RT-PCR analysis relative to control; format: functional; in short: as §3
[11] = tested on: A549; assay: Growth inhibition of human A549 cells after 48 hrs by alamar blue assay; format: functional; conditions: for GI50: A549, 48 h; in short: as §2
[12] = tested on: U-87 MG; assay: Growth inhibition of human U87 cells after 48 hrs by alamar blue assay; format: functional; in short: as §2
[13] = biological target: Histone deacetylase 2 (Homo sapiens, UniProt Q92769); assay: Inhibition of recombinant human C-terminal GST-tagged HDAC2 (1 to 488 residues) expressed in baculovirus infected Sf21 insect cells using RHK-K(Ac)-AMC as substrate measured after 30 mins by fluorescence assay
Sequence of Histone deacetylase 2 (Q92769 whole entry, the tested form may be a part): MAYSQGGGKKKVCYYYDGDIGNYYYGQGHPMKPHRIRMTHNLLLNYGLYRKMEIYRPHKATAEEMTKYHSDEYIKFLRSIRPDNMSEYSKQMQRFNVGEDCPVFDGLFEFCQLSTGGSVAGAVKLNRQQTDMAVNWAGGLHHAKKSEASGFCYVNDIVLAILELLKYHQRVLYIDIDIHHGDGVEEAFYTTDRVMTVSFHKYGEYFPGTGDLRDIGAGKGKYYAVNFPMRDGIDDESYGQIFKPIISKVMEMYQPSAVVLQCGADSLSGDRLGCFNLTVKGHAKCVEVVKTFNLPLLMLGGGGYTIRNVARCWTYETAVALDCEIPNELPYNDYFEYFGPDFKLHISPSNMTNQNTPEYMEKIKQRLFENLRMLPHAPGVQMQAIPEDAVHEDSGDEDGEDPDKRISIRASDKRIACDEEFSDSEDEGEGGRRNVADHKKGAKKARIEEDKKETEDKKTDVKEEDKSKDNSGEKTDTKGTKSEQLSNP

[14] = tested on: A549; assay: Inhibition of TGFbeta1-induced epithelial-mesenchymal transition in human A549 cells assessed as down regulation of VIM expression at 5 uM treated for 24 hrs in presence of TGFbeta1 followed by addition of fresh media containing compounds for 24 hrs by SYBR-green dye based RT-PCR analysis relative to control; format: functional
In short: (§4)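 A549 cells are stimulated with TGF-β1, alone or combined with 5 μM compound. CDH1 and VIM expression is measured and compared with control and with TGF-β1 alone.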

[15] = biological target: Histone deacetylase 1 (Homo sapiens, UniProt Q13547); assay: Inhibition of recombinant human C-terminal FLAG-His tagged HDAC1 (1 to 482 residues) expressed in Sf21 insect cells using RHK-K(Ac)-AMC as substrate by fluorescence assay
Sequence of Histone deacetylase 1 (Q13547 whole entry, the tested form may be a part): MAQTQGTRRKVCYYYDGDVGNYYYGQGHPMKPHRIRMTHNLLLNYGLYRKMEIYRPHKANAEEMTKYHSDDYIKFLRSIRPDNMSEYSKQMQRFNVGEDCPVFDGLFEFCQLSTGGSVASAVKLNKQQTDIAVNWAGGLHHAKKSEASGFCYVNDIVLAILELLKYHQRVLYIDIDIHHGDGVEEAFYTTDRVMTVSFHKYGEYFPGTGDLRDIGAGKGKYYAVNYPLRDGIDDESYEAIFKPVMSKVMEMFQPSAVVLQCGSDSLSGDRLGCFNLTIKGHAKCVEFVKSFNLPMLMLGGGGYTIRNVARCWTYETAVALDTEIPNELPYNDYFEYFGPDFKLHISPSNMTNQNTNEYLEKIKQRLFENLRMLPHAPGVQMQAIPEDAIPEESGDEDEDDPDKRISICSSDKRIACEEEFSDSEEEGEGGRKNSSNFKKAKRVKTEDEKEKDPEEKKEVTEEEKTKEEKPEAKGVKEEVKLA

[16] = tested on: A549; assay: Suppression of TGFbeta1-induced cell proliferation in human A549 cells at 5 uM treated for 24 hrs in presence of TGFbeta1 followed by addition of fresh media containing compounds for 24 hrs by alamar blue assay relative to control; format: functional
In short: (§5)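 A549 cells stimulated with TGF-β1 get a 48 h-long 5 μM treatment. Percentage growth is evaluated according to NCI screening procedures, as mean value.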

[17] = biological target: Histone deacetylase 4 (Homo sapiens, UniProt P56524); assay: Inhibition of recombinant human N-terminal GST-tagged/C-terminal His-tagged HDAC4 (627 to 1084 residues) expressed in baculovirus infected Sf21 insect cells using (Boc-Lys(trifluoroacetyl)-AMC) as substrate by fluorescence assay
Sequence of Histone deacetylase 4 (P56524 whole entry, the tested form may be a part): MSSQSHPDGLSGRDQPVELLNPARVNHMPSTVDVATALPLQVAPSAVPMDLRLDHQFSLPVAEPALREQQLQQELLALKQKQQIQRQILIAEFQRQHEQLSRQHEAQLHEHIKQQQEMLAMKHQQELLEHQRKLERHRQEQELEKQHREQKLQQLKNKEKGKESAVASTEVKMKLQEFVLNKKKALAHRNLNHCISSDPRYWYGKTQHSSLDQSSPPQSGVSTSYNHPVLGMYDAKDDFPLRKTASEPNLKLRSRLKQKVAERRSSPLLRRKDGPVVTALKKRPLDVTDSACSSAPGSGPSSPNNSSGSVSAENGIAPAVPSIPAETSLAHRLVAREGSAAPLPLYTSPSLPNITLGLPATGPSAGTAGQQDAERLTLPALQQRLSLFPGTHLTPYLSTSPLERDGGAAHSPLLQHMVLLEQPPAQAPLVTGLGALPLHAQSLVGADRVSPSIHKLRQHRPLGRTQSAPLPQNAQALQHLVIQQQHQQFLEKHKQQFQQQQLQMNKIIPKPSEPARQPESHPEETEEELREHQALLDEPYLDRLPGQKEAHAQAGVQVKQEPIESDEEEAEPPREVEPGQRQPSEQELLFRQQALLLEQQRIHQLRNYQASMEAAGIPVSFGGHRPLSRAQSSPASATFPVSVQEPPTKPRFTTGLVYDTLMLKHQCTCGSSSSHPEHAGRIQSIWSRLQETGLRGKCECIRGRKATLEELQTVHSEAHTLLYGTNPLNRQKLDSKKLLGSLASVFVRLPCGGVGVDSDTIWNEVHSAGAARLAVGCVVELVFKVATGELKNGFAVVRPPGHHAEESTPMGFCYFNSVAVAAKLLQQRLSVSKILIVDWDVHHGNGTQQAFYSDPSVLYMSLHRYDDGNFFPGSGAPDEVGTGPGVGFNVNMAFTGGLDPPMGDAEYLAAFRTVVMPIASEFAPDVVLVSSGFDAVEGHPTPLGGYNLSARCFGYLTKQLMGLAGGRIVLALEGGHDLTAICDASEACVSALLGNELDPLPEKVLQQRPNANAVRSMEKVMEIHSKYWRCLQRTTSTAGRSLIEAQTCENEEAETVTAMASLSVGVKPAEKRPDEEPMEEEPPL

[18] = tested on: A549; assay: Antimigratory activity against human A549 cells assessed as reduction in cell migration towards wound area at 5 uM measured after 24 hrs by scratch wound-healing assay relative to control; format: functional; set-up: scale not given: the % may be the effect or the level left
In short: (§6)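 Scratch wound healing on A549 cells, with or without TGF-β1 stimulation. Repopulation of the wound area is read at 24 h postscratch.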

[19] = biological target: DNA polymerase I, thermostable (Thermus aquaticus) (UniProt P19821); assay: Inhibition of Thermus aquaticus Taq-polymerase using pBR322 as substrate up to 40 uM by PCR analysis
Sequence of DNA polymerase I, thermostable (Thermus aquaticus) (P19821 whole entry): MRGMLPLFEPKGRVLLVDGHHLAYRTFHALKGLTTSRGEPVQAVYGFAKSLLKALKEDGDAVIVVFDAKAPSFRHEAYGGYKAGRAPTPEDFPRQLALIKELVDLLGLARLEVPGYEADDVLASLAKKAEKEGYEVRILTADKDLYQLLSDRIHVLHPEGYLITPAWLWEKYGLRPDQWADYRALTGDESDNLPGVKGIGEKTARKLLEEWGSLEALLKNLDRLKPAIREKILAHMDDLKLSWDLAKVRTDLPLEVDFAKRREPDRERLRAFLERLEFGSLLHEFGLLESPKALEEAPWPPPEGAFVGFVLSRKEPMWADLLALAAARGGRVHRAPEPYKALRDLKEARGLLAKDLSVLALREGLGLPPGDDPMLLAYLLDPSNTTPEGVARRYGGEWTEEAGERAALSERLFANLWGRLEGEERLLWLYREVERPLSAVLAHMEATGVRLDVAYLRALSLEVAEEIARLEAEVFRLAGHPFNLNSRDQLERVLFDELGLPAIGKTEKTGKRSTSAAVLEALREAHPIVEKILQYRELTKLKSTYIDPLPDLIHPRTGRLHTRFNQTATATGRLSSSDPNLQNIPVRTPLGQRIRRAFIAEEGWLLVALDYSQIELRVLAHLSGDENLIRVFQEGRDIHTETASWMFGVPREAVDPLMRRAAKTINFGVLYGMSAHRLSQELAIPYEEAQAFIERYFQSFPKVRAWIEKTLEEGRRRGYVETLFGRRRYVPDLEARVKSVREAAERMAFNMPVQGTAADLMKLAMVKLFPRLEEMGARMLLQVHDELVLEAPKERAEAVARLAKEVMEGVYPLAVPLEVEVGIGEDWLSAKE

[20] = tested on: A549; assay: Antimigratory activity against TGFbeta1-stimulated human A549 cells assessed as reduction in cell migration towards wound area at 5 uM treated for 24 hrs in presence of TGFbeta1 followed by addition of fresh media containing compounds for 24 hrs by scratch wound-healing assay relative to control; format: functional; in short: as §6
[21] = biological target: T1, Protein deacetylase HDAC6 (Homo sapiens, UniProt Q9UBN7); assay: Inhibition of recombinant human N-terminal GST-tagged HDAC6 (1 to 1215 residues) expressed in baculovirus infected Sf21 insect cells using RHKKAc as substrate by fluorescence assay
T1 sequence (Q9UBN7 whole entry): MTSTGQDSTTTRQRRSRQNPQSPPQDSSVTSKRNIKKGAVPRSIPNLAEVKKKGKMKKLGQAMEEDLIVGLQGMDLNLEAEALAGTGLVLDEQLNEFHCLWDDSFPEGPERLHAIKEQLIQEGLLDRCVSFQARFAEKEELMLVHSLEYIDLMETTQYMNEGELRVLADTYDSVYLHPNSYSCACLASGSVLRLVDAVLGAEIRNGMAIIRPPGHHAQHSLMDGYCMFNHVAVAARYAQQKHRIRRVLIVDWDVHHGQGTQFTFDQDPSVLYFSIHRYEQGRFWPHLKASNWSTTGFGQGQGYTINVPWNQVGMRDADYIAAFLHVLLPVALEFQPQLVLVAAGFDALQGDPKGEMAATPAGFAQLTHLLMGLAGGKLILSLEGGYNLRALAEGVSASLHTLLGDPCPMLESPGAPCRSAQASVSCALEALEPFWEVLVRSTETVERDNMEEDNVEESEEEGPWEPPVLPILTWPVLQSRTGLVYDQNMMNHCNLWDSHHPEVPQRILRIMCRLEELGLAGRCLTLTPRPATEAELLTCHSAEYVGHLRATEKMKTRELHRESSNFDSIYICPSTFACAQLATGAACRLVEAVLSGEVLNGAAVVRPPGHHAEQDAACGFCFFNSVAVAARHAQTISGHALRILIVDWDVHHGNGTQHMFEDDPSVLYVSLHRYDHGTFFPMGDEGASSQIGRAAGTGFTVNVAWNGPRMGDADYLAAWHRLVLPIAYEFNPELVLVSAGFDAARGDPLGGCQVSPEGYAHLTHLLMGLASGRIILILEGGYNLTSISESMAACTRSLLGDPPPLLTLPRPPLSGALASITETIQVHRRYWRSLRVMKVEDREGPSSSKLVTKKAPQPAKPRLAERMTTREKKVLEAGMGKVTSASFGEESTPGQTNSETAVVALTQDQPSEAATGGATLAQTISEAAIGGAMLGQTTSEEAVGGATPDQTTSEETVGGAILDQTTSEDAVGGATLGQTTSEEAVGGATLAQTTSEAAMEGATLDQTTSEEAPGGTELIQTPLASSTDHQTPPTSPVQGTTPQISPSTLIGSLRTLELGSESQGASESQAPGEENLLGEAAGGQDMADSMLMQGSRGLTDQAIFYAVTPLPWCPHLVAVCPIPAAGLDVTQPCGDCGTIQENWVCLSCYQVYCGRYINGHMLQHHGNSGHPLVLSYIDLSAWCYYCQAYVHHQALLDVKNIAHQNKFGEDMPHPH

[22] = tested on: A549; assay: Inhibition of TGFbeta1-induced epithelial-mesenchymal transition in human A549 cells assessed as upregulation of CDH1 expression at 5 uM treated for 24 hrs in presence of TGFbeta1 followed by addition of fresh media containing compounds for 24 hrs by SYBR-green dye based RT-PCR analysis relative to control; format: functional; in short: as §4
[23] = biological target: T2, Histone deacetylase (Homo sapiens) (UniProt Q13547+O15379+Q9UBN7+Q92769+Q9UQL6+Q8WUI4+Q9BY41+Q96DB2+P56524+Q9UKV0+Q969S8); assay: Inhibition of HDAC in human A549 cells assessed as increase in acetylated H3 level at 5 uM after 24 hrs by Western blot analysis relative to control; format: cell-based
In short: (§7)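 A549 cells are treated 24 h at 5 μM. Global histone H3 and H4 lysine acetylation is detected by Western blotting.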

[24] = tested on: A549; assay: Suppression of TGFbeta1-induced cell proliferation in human A549 cells assessed as reduction in cell growth at 5 uM treated for 24 hrs in presence of TGFbeta1 followed by addition of fresh media containing compounds for 24 hrs by alamar blue assay relative to control; format: functional; set-up: scale not given: the % may be the effect or the level left; in short: as §5
[25] = biological target: T2, Histone deacetylase (Homo sapiens); assay: Inhibition of HDAC in human A549 cells assessed as increase in acetylated H4 level at 5 uM after 24 hrs by Western blot analysis relative to control; format: cell-based; in short: as §7

SMILES	IC50 [1] [µM]	ΔTm [2] [°C]	ΔTm [3] [°C]	ΔTm [4] [°C]	ΔTm [5] [°C]	GI50 [6] [µM]	GI50 [11] [µM]	GI50 [12] [µM]	other results
Cl.NCCCNCCCCNCCCN1C(=O)c2ccc3c4c(ccc(c24)C1=O)C(=O)N(CCCCCC(=O)NO)C3=O	0.52	8.1	4.5	10.9	3.5				
Cl.NCCCNCCCN1C(=O)c2ccc3c4c(ccc(c24)C1=O)C(=O)N(CCCCCC(=O)NO)C3=O	0.41		2.4		1				
O=C(CCCCCN1C(=O)c2cccc3cccc(c23)C1=O)NO		0.1	0.1	0.1	0.1				growth inhibition (GI) [6]: Active; inhibition [7]: inactive; inhibition [8]: inactive; inhibition [9]: inactive; inhibition [10]: inactive; growth inhibition (GI) [11]: Active; growth inhibition (GI) ([12]; U-87MG ATCC): Active
CN(C)c1ccc(Nc2c3ccc(NC(=O)CCN4CCCC4)cc3nc3cc(NC(=O)CCN4CCCC4)ccc23)cc1		5.3	11	28.3	0.5				
Cl.NCCCCNCCCCNCCCN1C(=O)c2ccc3c4c(ccc(c24)C1=O)C(=O)N(CCCCCC(=O)NO)C3=O	0.56		13.3		7.5	3.08	> 5	> 5	IC50 [13]: 10.8 µM; fold change (FC) [14]: 2.61; IC50 [15]: 4.12 µM; fold change (FC) [16]: 1.38; IC50 [17]: 117 µM; fold change (FC) [7]: 0.68; Activity [18]: >80%; fold change (FC) [8]: 1.28; inhibition [19]: Active; fold change (FC) [9]: 0.44; fold change (FC) [10]: 1.32; fold change (FC) [20]: 1.38; IC50 [21]: 0.05 µM; fold change (FC) [22]: 3.66; fold change (FC) [23]: 2; Activity [24]: 85%; fold change (FC) [25]: 2
Cl.NCCCNCCCNCCCN1C(=O)c2ccc3c4c(ccc(c24)C1=O)C(=O)N(CCCCCC(=O)NO)C3=O	0.37		9.9		5	2.13	> 5	> 5	inhibition [19]: Active
COc1ccccc1CNCCCN1C(=O)c2ccc3c4c(ccc(c24)C1=O)C(=O)N(CCCNCCCCNCCCN)C3=O			1.5		0.6	4.39	> 5	4.85	inhibition [7]: inactive; inhibition [8]: inactive; inhibition [9]: inactive; inhibition [10]: inactive
Cl.NCCCNCCNCCCN1C(=O)c2ccc3c4c(ccc(c24)C1=O)C(=O)N(CCCCCC(=O)NO)C3=O	0.55	3.4	4.4	7.8	2				
